ChEMBL document CHEMBL3351895, “Cytotoxicity of synthesized 1,4-naphthoquinone analogues on selected human cancer cell lines” (Bioorg Med Chem, 2014)
pIC50: −log10 of the molar value.

How the values were obtained:
HeLa = experiment: Cytotoxicity against human HeLa cells assessed as cell survival after 48 hrs by XTT assay
MCF7 = experiment: Cytotoxicity against human MCF7 cells assessed as cell survival after 48 hrs by XTT assay; conditions: MCF7, 48 h
[1] = Cytotoxicity against human SNO cells assessed as cell survival after 48 hrs by XTT assay
DU-145 = experiment: Cytotoxicity against human DU145 cells assessed as cell survival after 48 hrs by XTT assay; conditions: DU-145, 48 h
[2] = Cell cycle arrest in human U937 cells assessed as accumulation at S phase at 2 ug/ml after 24 hrs by propidium iodide staining-based flow cytometric analysis (reference value: 30.7%); format: functional; conditions: U-937
Procedure, shortened: (§1)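 U937 cells in complete RPMI 1640 (10% FBS, 25 mM HEPES, 2 mM glutamine) seeded at 2 × 10^6 cells/ml in flasks, recovered 24 h, then treated with compounds in DMSO (2 µg/ml). Cisplatin (10 µM) served as positive control and DMSO as negative control. Cells were harvested at 24 or 48 h and stained with propidium iodide. Phase percentages were gated on singlet cells by flow cytometry. Three independent experiments.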

U-937 [3] = experiment: Induction of apoptosis in human U937 cells assessed as caspase 3/7 activation at 2 ug/ml after 24 hrs by fluorescence reader relative to control; format: functional
Procedure, shortened: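 U937 cells (2 × 10^6/ml, 24 h recovery) were exposed for 24 h to compounds in DMSO (2 µg/ml), with cisplatin 10 µM and DMSO controls. Cells were pelleted and resuspended in RPMI, at least 2 × 10^5 cells per well. (DEVD)2 substrate was added and cells incubated 2 h at 37 °C, 5% CO2, resuspended every 20 min. Fluorescence was read at 544/590 and 544/620 nm.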

[4] = Cell cycle arrest in human U937 cells assessed as accumulation at G2/M phase at 2 ug/ml after 48 hrs by propidium iodide staining-based flow cytometric analysis (reference value: 16.6%); format: functional; conditions: U-937
Procedure, shortened: as §1

U-937 [5] = experiment: Induction of apoptosis in human U937 cells assessed as necrotic cells at 2 ug/ml after 24 hrs by annexin V-FITC/propidium iodide staining-based flow cytometry (reference value: 24.7%); format: functional
[6] = Cell cycle arrest in human U937 cells assessed as accumulation at S phase at 2 ug/ml after 48 hrs by propidium iodide staining-based flow cytometric analysis (reference value: 25.7%); format: functional; conditions: U-937
Procedure, shortened: as §1

U-937 [7] = experiment: Induction of apoptosis in human U937 cells assessed as early apoptotic cells at 2 ug/ml after 48 hrs by annexin V-FITC/propidium iodide staining-based flow cytometry (reference value: 5.7%); format: functional
U-937 [8] = experiment: Induction of apoptosis in human U937 cells assessed as early apoptotic cells at 2 ug/ml after 24 hrs by annexin V-FITC/propidium iodide staining-based flow cytometry (reference value: 6.3%); format: functional
U-937 [9] = experiment: Induction of apoptosis in human U937 cells assessed as viable cells at 2 ug/ml after 48 hrs by annexin V-FITC/propidium iodide staining-based flow cytometry (reference value: 81.3%); format: functional; conditions: U-937, 48 h, read-out: Activity
U-937 [10] = experiment: Induction of apoptosis in human U937 cells assessed as necrotic cells at 2 ug/ml after 48 hrs by annexin V-FITC/propidium iodide staining-based flow cytometry (reference value: 1.4%); format: functional
[11] = Cell cycle arrest in human U937 cells assessed as accumulation at subG1 phase at 2 ug/ml after 48 hrs by propidium iodide staining-based flow cytometric analysis (reference value: 1.1%); format: functional; conditions: U-937
Procedure, shortened: as §1

[12] = Cell cycle arrest in human U937 cells assessed as accumulation at subG1 phase at 2 ug/ml after 24 hrs by propidium iodide staining-based flow cytometric analysis (reference value: 15.1%); format: functional; conditions: U-937
Procedure, shortened: as §1

[13] = Cell cycle arrest in human U937 cells assessed as accumulation at G0/G1 phase at 2 ug/ml after 48 hrs by propidium iodide staining-based flow cytometric analysis (reference value: 54.6%); format: functional; conditions: U-937
Procedure, shortened: as §1

U-937 [14] = experiment: Induction of apoptosis in human U937 cells assessed as late apoptotic cells at 2 ug/ml after 24 hrs by annexin V-FITC/propidium iodide staining-based flow cytometry (reference value: 3%); format: functional
U-937 [15] = experiment: Induction of apoptosis in human U937 cells assessed as viable cells at 2 ug/ml after 24 hrs by annexin V-FITC/propidium iodide staining-based flow cytometry (reference value: 66%); format: functional; conditions: U-937, 24 h, read-out: Activity
[16] = Cell cycle arrest in human U937 cells assessed as accumulation at G0/G1 phase at 2 ug/ml after 24 hrs by propidium iodide staining-based flow cytometric analysis (reference value: 41.7%); format: functional; conditions: U-937
Procedure, shortened: as §1

[17] = Cell cycle arrest in human U937 cells assessed as accumulation at G2/M phase at 2 ug/ml after 24 hrs by propidium iodide staining-based flow cytometric analysis (reference value: 12.5%); format: functional; conditions: U-937
Procedure, shortened: as §1

U-937 [18] = experiment: Induction of apoptosis in human U937 cells assessed as late apoptotic cells at 2 ug/ml after 48 hrs by annexin V-FITC/propidium iodide staining-based flow cytometry (reference value: 11.7%); format: functional
U-937 [19] = experiment: Cytotoxicity against human U937 cells assessed as cell survival after 24 hrs by XTT assay; format: functional, cell-based
PBMC = experiment: Cytotoxicity against human PBMC assessed as cell survival after 24 hrs by fluorescence assay

SMILES	pIC50 (HeLa)	pIC50 (MCF7)	pIC50 [1]	pIC50 (DU-145)	Activity [2]	Activity [4]	Activity [6]	Activity [11]	Activity [12]	Activity [13]	Activity [16]	Activity [17]	further results
COc1cc(C)cc2c1C(=O)C=CC2=O	4.68	4.82	4.65	4.51	–	–	–	–	–	–	–	–	–
CCOc1cc(C)c(Cl)c2c1C(=O)C=CC2=O	4.72	4.40	4.35	4.60	–	–	–	–	–	–	–	–	–
Cc1ccc2c(c1O)C(=O)C=CC2=O	4.79	4.82	4.72	4.81	14.2%	7%	14.6%	15%	33.8%	62.9%	43%	8.6%	Activity (U-937 [3]): -5.14%; Activity (U-937 [5]): 28.3%; Activity (U-937 [7]): 6.4%; Activity (U-937 [8]): 24.8%; viability at 2 µg/mL (U-937 [9]): 20.1%; Activity (U-937 [10]): 30.3%; Activity (U-937 [14]): 31.4%; viability at 2 µg/mL (U-937 [15]): 15.5%; Activity (U-937 [18]): 43.2%
COc1c(C)cc(Cl)c2c1C(=O)C=CC2=O	4.38	4.79	4.35	4.44	–	–	–	–	–	–	–	–	–
CCOc1cc(C)cc2c1C(=O)C=CC2=O	4.53	4.63	4.60	4.82	–	–	–	–	–	–	–	–	–
Cc1cc(Cl)c2c(c1O)C(=O)C=CC2=O	5.00	5.00	5.03	5.03	11.4%	5.3%	14.1%	17.9%	18.1%	62.2%	65.6%	4.5%	Activity (U-937 [19]): Not toxic; Activity (U-937 [5]): 49.6%; Activity (U-937 [7]): 1.9%; Activity (U-937 [8]): 17.1%; viability at 2 µg/mL (U-937 [9]): 1.9%; Activity (U-937 [10]): 60.1%; Activity (U-937 [14]): 28.3%; viability at 2 µg/mL (U-937 [15]): 5%; Activity (U-937 [18]): 36.1%
Cc1cc(O)c2c(c1F)C(=O)C=CC2=O	4.99	4.69	4.72	4.81	17.4%	6.9%	15.9%	11.8%	8.2%	64.8%	69.2%	4.7%	Activity (U-937 [3]): -5.21%; Activity (U-937 [19]): Not toxic; Activity (U-937 [5]): 61.1%; Activity (U-937 [7]): 1%; Activity (U-937 [8]): 10.2%; viability at 2 µg/mL (U-937 [9]): 1.6%; Activity (U-937 [10]): 53.9%; Activity (U-937 [14]): 34.2%; viability at 2 µg/mL (U-937 [15]): 4.5%; pIC50 (PBMC): 3.72; Activity (U-937 [18]): 42.6%
CC(=O)Oc1cc(OC(C)=O)c2c(OC(C)=O)c(C)cc(Cl)c2c1OC(C)=O	4.55	4.24	4.27	4.09	–	–	–	–	–	–	–	–	–
CCOc1c(C)cc(Cl)c2c1C(=O)C=CC2=O	4.48	4.49	4.43	4.58	–	–	–	–	–	–	–	–	–
Cc1cc(O)c2c(c1Br)C(=O)C=CC2=O	4.95	4.81	4.83	4.33	16.8%	17.7%	28.8%	13%	14.8%	53%	63.3%	4.6%	Activity (U-937 [19]): Not toxic; Activity (U-937 [5]): 67.1%; Activity (U-937 [7]): 3.4%; Activity (U-937 [8]): 10%; viability at 2 µg/mL (U-937 [9]): 3.8%; Activity (U-937 [10]): 53.8%; Activity (U-937 [14]): 7%; viability at 2 µg/mL (U-937 [15]): 15.9%; Activity (U-937 [18]): 39%
Cc1cc(O)c2c(c1)C(=O)C(O)=CC2=O	5.28	4.84	4.63	5.17	27.3%	7.3%	16.1%	10.6%	3%	65.1%	53.4%	15.5%	Activity (U-937 [3]): 7.39%; pIC50 (PBMC): 4.27
CC(=O)Oc1cc(C)c(Cl)c2c1C(=O)C=CC2=O	4.58	4.42	4.54	4.59	–	–	–	–	–	–	–	–	–
CC(=O)Oc1cc(C)cc2c1C(=O)C=CC2=O	4.76	4.83	4.55	4.62	–	–	–	–	–	–	–	–	–
Cc1cc(O)c2c(c1Cl)C(=O)C=CC2=O	4.87	4.80	4.76	4.53	16.2%	5.4%	10.5%	53.5%	17.1%	30.2%	60.9%	5.4%	Activity (U-937 [19]): Not toxic
Cc1cc(O)c2c(c1)C(=O)C=CC2=O [RAMENTACEONE]	4.18	4.57	4.09	4.92	–	–	–	–	–	–	–	–	pIC50 (PBMC): 4.74
COc1cc(C)c(Cl)c2c1C(=O)C=CC2=O	4.72	4.69	4.61	4.58	–	–	–	–	–	–	–	–	–
CC(=O)Oc1cc(OC(C)=O)c2c(OC(C)=O)cc(C)c(Cl)c2c1OC(C)=O	4.28	4.29	4.24	4.22	–	–	–	–	–	–	–	–	–
COc1cccc2c1C(=O)c1c(O)c3c(c(O)c1C2=O)C[C@@](O)(C(=O)CO)C[C@@H]3O[C@H]1C[C@H](N)[C@H](O)[C@H](C)O1 [DOXORUBICIN]	–	–	8.00	8.00	–	–	–	–	–	–	–	–	–
CC(=O)Oc1c(C)cc(Cl)c2c1C(=O)C=CC2=O	4.66	4.73	4.54	4.90	–	–	–	–	–	–	–	–	–
CC(=O)Oc1cc(OC(C)=O)c2c(OC(C)=O)cc(C)cc2c1OC(C)=O	4.65	4.09	4.60	4.19	–	–	–	–	–	–	–	–	–
